The record followed here is ChEMBL document CHEMBL1124167, “Syntheses and gastric acid antisecretory properties of the H2-receptor antagonist. N-[3-[3-(1-piperidinylmethyl)phenoxy]propyl]thieno[3,4-d]isot hiazol-3-amine 1,1-dioxide and related derivatives” (J Med Chem, 1988).

Activity calls are given as the source filed them. The rule behind the calls is not given here.

In general, ED50 refers to the dose at which the effect has come halfway, by size or by number of responders. Higher therefore signals a need for a large dose.

The first assay is filed under the species Canis familiaris. Kind of assay: Efficacy against histamine stimulation was determined in dog. The settings on record: Canis lupus familiaris. The format is functional. The method, boiled down: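 Gastric pouch dogs fasted 18 h with water, baseline from two 15-min samples. Drug in 0.9% saline given by oral gavage 30 min before histamine diphosphate (64 μg/kg base, sc). Samples collected at 15-min intervals and acid titrated to pH 7.0 with 0.1 N NaOH. Total acid output summed over 1 h, percent inhibition vs the same dog's saline run, runs ≥3 days apart.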
As for `CN/C(=C\[N+](=O)[O-])NCCSCc1ccc(CN(C)C)o1` [RANITIDINE], the ED50 worked out at 0.93 mg/kg. The same measure, in the same setting: to `O=S1(=O)N=C(NCCCOc2cccc(CN3CCCCC3)c2)c2cscc21` belongs 0.35 mg/kg.

In a further assay the test system is Rattus norvegicus. Kind of assay: In vivo inhibitory activity against basal acid secretion in pylorus-ligated rat was determined at a dose of 4 mg/kg. The format is functional.
Settings: not given
In outline: (§1)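 Male SD/CD rats (190–260 g), fasted 24 h with water, groups of 10. Pylorus ligated under methohexital (40 mg/kg). Drug in 0.25% aqueous methylcellulose given intraduodenally (1 mL/kg) right after ligation. Killed 4 h later. Gastric juice volume × acid concentration (titration to pH 7.0 with 0.1 N NaOH) gives total acid output, expressed as percent inhibition vs vehicle controls.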
Turning to `O=Cc1cccc(OCCCNC2=NS(=O)(=O)c3cscc32)c1`, the Total acid output is on record as 89%. Regarding `N=C(N)Nc1nc(CSCCNC2=NS(=O)(=O)c3cscc32)cs1`, the Total acid output is given as 83%. On the same count and under the same terms, to `Cl.O=S1(=O)N=C(NCCCOc2cccc(CN3CCCC3)c2)c2cscc21` belongs 19%. As to `O=S1(=O)N=C(NCCCOc2cccc(CN3CC=CCC3)c2)c2cscc21`, the Total acid output turned out to be 18%.

Turning to `CCCN(CCC)Cc1cccc(OCCCNC2=NS(=O)(=O)c3cscc32)c1.Cl`, the Total acid output came to 16%.

The next assay deals with Rattus norvegicus. Kind of assay: In vivo inhibitory activity against basal acid secretion in pylorus-ligated rat was determined at a dose of 8 mg/kg. The format is functional.
Settings: not given
The method, boiled down: as §1
`O=S1(=O)N=C(NCCCOc2ccc(CN3CCCCC3)cc2)c2cscc21`: the Total acid output is given as 21%. On the same count and under the same terms, to `O=S1(=O)N=C(NCCCOc2cccc(CN3CCCCC3)c2)c2sccc21` belongs 12%; to `Cl.NS(=O)(=O)c1cscc1C(=O)NCCCOc1cccc(CN2CCCCC2)c1.O`, 36%; to `O=C(c1cccc(OCCCNC2=NS(=O)(=O)c3cscc32)c1)N1CCCCC1`, 94%. Same read-out and setting: the result for `Cc1[nH]cnc1CSCCNC1=NS(=O)(=O)c2cscc21` reads 87%; that for `O=S1(=O)N=C(NCCCOc2cccc(CN3CCCCC3)c2)c2cscc21`, 16%. Take `NS(=O)(=O)c1cscc1C(=O)NCCCOc1cccc(C=O)c1`: the Total acid output worked out at 94%.

Another assay has as its system Rattus norvegicus. As to the kind of experiment: In vivo inhibitory activity against basal acid secretion in pylorus-ligated rat was determined at a dose of 4 mg/kg; Inactive.
Settings: not given
As to `O=Cc1cccc(OCCCNC2=NS(=O)(=O)c3cscc32)c1`, the result was inactive.
